Experimental data taken from ChEMBL document CHEMBL6083196, “Synthesis and cytotoxic activity of madecassic acid-silybin conjugate compounds in liver cancer cells” (2024).

What follows are molecules tested on HepG2 (assay: Cytotoxicity against human HepG2 cells incubated for 96 hrs by MTT assay).
Format: functional
Summary of the method: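 Cells grown in DMEM with 10% FBS and 1% antibiotic at 37 °C, 5% CO2. Trypsinised, seeded at 3 × 10^4 cells per mL, treated over an eight-point titration for 96 h. MTT (0.5 mg mL−1) added for 4 h at 37 °C, formazan dissolved in DMSO, absorbance read at 570 nm. GI50 is the concentration halving the MTT signal versus untreated control. Ellipticine served as reference; n ≥ 3 repeats.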

Compound | GI50 [µM]
COc1cc([C@H]2Oc3cc([C@H]4Oc5cc(O)cc(O)c5C(=O)[C@@H]4OC(=O)CCNC(=O)[C@]45CC[C@@H](C)[C@H](C)[C@H]4C4=CC[C@@H]6[C@@]7(C)C[C@@H](OC(C)=O)[C@H](OC(C)=O)[C@@](C)(COC(C)=O)[C@@H]7[C@H](O)C[C@@]6(C)[C@]4(C)CC5)ccc3O[C@@H]2CO)ccc1O | 141
COc1cc([C@H]2Oc3cc([C@H]4Oc5cc(OC(C)=O)cc(OC(C)=O)c5C(=O)[C@@H]4OC(=O)CNC(=O)[C@]45CC[C@@H](C)[C@H](C)[C@H]4C4=CC[C@@H]6[C@@]7(C)C[C@@H](OC(C)=O)[C@H](OC(C)=O)[C@@](C)(COC(C)=O)[C@@H]7[C@H](O)C[C@@]6(C)[C@]4(C)CC5)ccc3O[C@@H]2COC(C)=O)ccc1OC(C)=O | 122
COc1cc([C@H]2Oc3cc([C@H]4Oc5cc(OC(C)=O)cc(OC(C)=O)c5C(=O)[C@@H]4OC(=O)CCNC(=O)[C@]45CC[C@@H](C)[C@H](C)[C@H]4C4=CC[C@@H]6[C@@]7(C)C[C@@H](OC(C)=O)[C@H](OC(C)=O)[C@@](C)(COC(C)=O)[C@@H]7[C@H](O)C[C@@]6(C)[C@]4(C)CC5)ccc3O[C@@H]2COC(C)=O)ccc1OC(C)=O | 360
COc1cc([C@H]2Oc3cc(-c4cc(=O)c5c(O)cc(OC(=O)[C@]67CC[C@@H](C)[C@H](C)[C@H]6C6=CC[C@@H]8[C@@]9(C)C[C@@H](OC(C)=O)[C@H](OC(C)=O)[C@@](C)(COC(C)=O)[C@@H]9[C@H](O)C[C@@]8(C)[C@]6(C)CC7)cc5o4)ccc3O[C@@H]2CO)ccc1O | > 500
COc1cc([C@H]2Oc3cc(-c4oc5cc(OC(C)=O)cc(OC(C)=O)c5c(=O)c4OC(=O)[C@]45CC[C@@H](C)[C@H](C)[C@H]4C4=CC[C@@H]6[C@@]7(C)C[C@@H](OC(C)=O)[C@H](OC(C)=O)[C@@](C)(COC(C)=O)[C@@H]7[C@H](O)C[C@@]6(C)[C@]4(C)CC5)ccc3O[C@@H]2COC(C)=O)ccc1OC(C)=O | 471
COc1cc([C@H]2Oc3cc([C@H]4Oc5cc(OC(C)=O)cc(OC(C)=O)c5C(=O)[C@@H]4OC(=O)CNC(=O)[C@]45CC[C@@H](C)[C@H](C)[C@H]4C4=CC[C@@H]6[C@@]7(C)C[C@@H](OC(C)=O)[C@H](OC(C)=O)[C@@](C)(COC(C)=O)C7=CC[C@@]6(C)[C@]4(C)CC5)ccc3O[C@@H]2COC(C)=O)ccc1OC(C)=O | 243
COc1cc([C@H]2Oc3cc([C@H]4Oc5cc(O)cc(O)c5C(=O)[C@@H]4OC(=O)CNC(=O)[C@]45CC[C@@H](C)[C@H](C)[C@H]4C4=CC[C@@H]6[C@@]7(C)C[C@@H](OC(C)=O)[C@H](OC(C)=O)[C@@](C)(COC(C)=O)C7=CC[C@@]6(C)[C@]4(C)CC5)ccc3O[C@@H]2CO)ccc1O | 174
COc1cc([C@H]2Oc3cc([C@H]4Oc5cc(O)cc(O)c5C(=O)[C@@H]4OC(=O)CCNC(=O)[C@]45CC[C@@H](C)[C@H](C)[C@H]4C4=CC[C@@H]6[C@@]7(C)C[C@@H](OC(C)=O)[C@H](OC(C)=O)[C@@](C)(COC(C)=O)C7=CC[C@@]6(C)[C@]4(C)CC5)ccc3O[C@@H]2CO)ccc1O | 344
CC(=O)OC[C@@]1(C)[C@@H]2[C@H](O)C[C@]3(C)[C@H](CC=C4[C@@H]5[C@@H](C)[C@H](C)CC[C@]5(C(=O)O)CC[C@]43C)[C@@]2(C)C[C@@H](OC(C)=O)[C@@H]1OC(C)=O | 44.1
CC(=O)OC[C@@]1(C)C2=CC[C@]3(C)C(CC=C4[C@@H]5[C@@H](C)[C@H](C)CC[C@]5(C(=O)O)CC[C@]43C)[C@@]2(C)C[C@@H](OC(C)=O)[C@@H]1OC(C)=O (some centres not stated) | 38.5
COc1cc([C@H]2Oc3cc([C@H]4Oc5cc(OC(C)=O)cc(OC(C)=O)c5C(=O)[C@@H]4OC(=O)CCCCCCCCCCNC(=O)[C@]45CC[C@@H](C)[C@H](C)[C@H]4C4=CC[C@@H]6[C@@]7(C)C[C@@H](OC(C)=O)[C@H](OC(C)=O)[C@@](C)(COC(C)=O)[C@@H]7[C@H](O)C[C@@]6(C)[C@]4(C)CC5)ccc3O[C@@H]2COC(C)=O)ccc1OC(C)=O | 199
COc1cc([C@H]2Oc3cc([C@H]4Oc5cc(OC(=O)[C@]67CC[C@@H](C)[C@H](C)[C@H]6C6=CC[C@@H]8[C@@]9(C)C[C@@H](OC(C)=O)[C@H](OC(C)=O)[C@@](C)(COC(C)=O)[C@@H]9[C@H](O)C[C@@]8(C)[C@]6(C)CC7)cc(O)c5C(=O)[C@@H]4O)ccc3O[C@@H]2CO)ccc1O | > 500
COc1cc([C@H]2Oc3cc([C@H]4Oc5cc(O)cc(O)c5C(=O)[C@@H]4OC(=O)CCCCCCCCCCNC(=O)[C@]45CC[C@@H](C)[C@H](C)[C@H]4C4=CC[C@@H]6[C@@]7(C)C[C@@H](OC(C)=O)[C@H](OC(C)=O)[C@@](C)(COC(C)=O)[C@@H]7[C@H](O)C[C@@]6(C)[C@]4(C)CC5)ccc3O[C@@H]2CO)ccc1O | 383
COc1cc([C@H]2Oc3cc([C@H]4Oc5cc(OC(C)=O)cc(OC(C)=O)c5C(=O)[C@@H]4OC(=O)CCNC(=O)[C@]45CC[C@@H](C)[C@H](C)[C@H]4C4=CC[C@@H]6[C@@]7(C)C[C@@H](OC(C)=O)[C@H](OC(C)=O)[C@@](C)(COC(C)=O)C7=CC[C@@]6(C)[C@]4(C)CC5)ccc3O[C@@H]2COC(C)=O)ccc1OC(C)=O | 352
COc1cc([C@H]2Oc3cc(-c4oc5cc(O)cc(O)c5c(=O)c4OC(=O)[C@]45CC[C@@H](C)[C@H](C)[C@H]4C4=CC[C@@H]6[C@@]7(C)C[C@@H](OC(C)=O)[C@H](OC(C)=O)[C@@](C)(COC(C)=O)[C@@H]7[C@H](O)C[C@@]6(C)[C@]4(C)CC5)ccc3O[C@@H]2CO)ccc1O | 217
Cc1c2ccncc2c(C)c2c1[nH]c1ccccc12 [ELLIPTECINE] | 0.42
COc1cc([C@H]2Oc3cc([C@H]4Oc5cc(O)cc(O)c5C(=O)[C@@H]4O)ccc3O[C@@H]2CO)ccc1O [SILYBIN A] | 285
